Results from different studies.
Each line is one published result; the experiments were not run side by side.
MTNR1A: Melatonin receptor type 1A (MTNR1A, Homo sapiens, UniProt P48039)
BMP2K: BMP-2-inducible protein kinase (BMP2K, Homo sapiens, UniProt Q9NSY1)
BRWD3: BRWD3 (Homo sapiens, UniProt Q6RI45)
Grm1: Metabotropic glutamate receptor 1 (Grm1, Rattus norvegicus, UniProt P23385)
Trypanothione synthetase: Trypanothione synthetase (Trypanosoma cruzi, UniProt Q9GT49)
CDC42BPG: Serine/threonine-protein kinase MRCK gamma (CDC42BPG, Homo sapiens, UniProt Q6DT37)
murC: UDP-N-acetylmuramate--L-alanine ligase (murC, Escherichia coli K-12, UniProt P17952)

Structure (SMILES) | target | test | system | conditions | endpoint | value
COc1ccc2cccc(CCNC(C)=O)c2c1 | MTNR1A | β-arrestin recruitment, agonist | CHO-K1 | 90 min | Emax | 96%
Cc1nn(CC(F)(F)F)cc1Nc1ncc(Br)c(NCCCNC(=O)C2CCC2)n1 | BMP2K | enzyme activity, inhibitor, radiometric | – | 1 µM | remaining activity | 19%
COc1ccc2ncn(CCNC(C)=O)c2c1 | MTNR1A | β-arrestin recruitment, agonist | CHO-K1 | 90 min | Emax | 92%
Cc1nn(CC(F)(F)F)cc1Nc1ncc(Br)c(NCc2ccc(S(N)(=O)=O)cc2)n1 | BMP2K | enzyme activity, inhibitor, radiometric | – | 1 µM | remaining activity | 30%
Cc1cnc(Nc2ccc(OCCN3CCCC3)cc2)nc1Nc1cccc(S(=O)(=O)NC(C)(C)C)c1 | BRWD3 | thermal stability, DSF | – | 10 µM | ΔTm | 0.58 °C
Cc1nn(CC(F)(F)F)cc1Nc1ncc(C2CC2)c(NCCCNC(=O)C2CCC2)n1 | BMP2K | enzyme activity, inhibitor, radiometric | – | 1 µM | remaining activity | 73%
CCCOc1ccc(OC)c(F)c1C(=O)c1ccc(C(=O)N[C@@H]2CNC[C@H]2NC(=O)c2ccc3[nH]ncc3c2)cc1 | Rho-associated protein kinase 2 (ROCK2, Homo sapiens, UniProt O75116) | enzyme activity, inhibitor | – | 10 µM | remaining activity | 3%
Cc1cccnc1C(=O)Nc1ccc(N2C(=O)c3cccc(Cl)c3C2=O)c(Cl)c1 | Grm1 | calcium signal, positive allosteric modulator | T-REx-293 | – | Emax | 118%
COc1cc(NC(C)=O)c(Cl)cc1C(=O)Nc1nccs1 | Prostaglandin G/H synthase 1 (PTGS1, Homo sapiens, UniProt P23219) | enzyme activity, inhibitor | – | 10 µM | inhibition | 72%
CCc1ccc2scc(CCNC(C)=O)c2c1 | MTNR1A | cAMP, agonist, TR-FRET | CHO-K1 | 20 min | Emax | 75%
O=C(CN1C(=O)Cc2c([nH]c3ccc(Br)cc23)-c2ccc(Cl)cc21)NC1=NCCS1 | Trypanothione synthetase | enzyme activity, inhibitor, absorbance | – | 30 µM | inhibition | 16%
COc1ccc2[nH]cc(CCNC(C)=O)c2c1I | MTNR1A | β-arrestin recruitment, agonist | CHO-K1 | 90 min | Emax | 91%
FC(F)(F)Oc1cccc(-c2cnc3ccc(-c4ccncc4)nn23)c1 | CDC42BPG | cell-free assay, competition with immobilised ligand | – | 5 µM | remaining binding | 18%
O=C(c1ccc(Cl)cc1)N(Cc1ccccc1)C1CCCCC1 | 5-hydroxytryptamine receptor 2C (HTR2C, Homo sapiens, UniProt P28335) | ligand displacement, radioligand | – | 10 µM | inhibition | -5.5%
Cc1nn(CC(F)(F)F)cc1Nc1ncc(C2CC2)c(NCCc2c[nH]cn2)n1 | BMP2K | enzyme activity, inhibitor, radiometric | – | 1 µM | remaining activity | 96%
O=[N+]([O-])c1cccc(COc2ccccc2C=NNS(=O)(=O)c2ccc3ccccc3c2)c1 | murC | enzyme activity, inhibitor, absorbance | – | 50 µM | remaining activity | 65%
CC(CCC(=O)NCC(=O)O)C1CCC2C3CCC4CC(O)CCC4(C)C3CC(O)C12C (stereo not shown) | Serine hydroxymethyltransferase, cytosolic (SHMT1, Homo sapiens, UniProt P34896) | thermal stability | – | 50 µM | ΔTm | 9.2 °C
COc1cc2c(CCNC(C)=O)c[nH]c2cc1I | MTNR1A | β-arrestin recruitment, agonist | CHO-K1 | 90 min | Emax | 101%
Nc1ncnc2occ(-c3ccc(NC(=O)Nc4cc(C(F)(F)F)ccc4F)cc3)c12 | Receptor-type tyrosine-protein kinase FLT3 (FLT3, Homo sapiens, UniProt P36888, N841I) | cell-free assay, inhibitor | – | 20 µM | remaining signal | 0.75%

Structure (SMILES) | target | test | system | conditions | endpoint | value
NCCCCNC(=O)CN1C(=O)Cc2c([nH]c3ccc(Br)cc23)-c2ccc(Cl)cc21 | Trypanothione synthetase | enzyme activity, inhibitor, absorbance | – | 30 µM | inhibition | 6.7%
NS(=O)(=O)c1ccc(CNc2ccnc(Nc3cccc(NC(=O)N4CCCC4)c3)n2)cc1 | BMP2K | enzyme activity, inhibitor, radiometric | – | 1 µM | remaining activity | 80%
CN(C)C1CCN(CC#Cc2nn(C3CCCC3)c3nc(NCc4ccccc4)ncc23)C1 (stereo not shown) | Testis-specific serine/threonine-protein kinase 1 (TSSK1B, Homo sapiens, UniProt Q9BXA7) | enzyme activity, inhibitor, FRET | – | 1 µM | inhibition | -2%
O=C(O)C(=O)Cc1ccccc1 | Macrophage migration inhibitory factor (MIF, Homo sapiens, UniProt P14174) | enzyme activity, substrate | – | – | Km | 760 µM
O=C(NCCCNc1nc(Nc2cccc(NC(=O)N3CCCC3)c2)ncc1Br)C1CCC1 | BMP2K | enzyme activity, inhibitor, radiometric | – | 1 µM | remaining activity | -1%
Cc1cc2c(cc1N1C(=O)c3cccc4c(Cl)ccc(c34)C1=O)n(C)c(=O)n2C | BRWD3 | thermal stability, DSF | – | 10 µM | ΔTm | -0.5 °C
COc1cc2c(CCNC(C)=O)c(I)[nH]c2cc1[N+](=O)[O-] | MTNR1A | GTPγS binding, agonist, radiometric | – | cell membranes | Emax | 72%
NC(=O)CN1C(=O)Cc2c([nH]c3ccc(Br)cc23)-c2ccc(Cl)cc21 | Trypanothione synthetase | enzyme activity, inhibitor, absorbance | – | 30 µM | inhibition | 5.2%
N#Cc1ccc(COc2ccccc2C=NNS(=O)(=O)c2ccc3ccccc3c2)cc1 | murC | enzyme activity, inhibitor, absorbance | – | 100 µM | remaining activity | 36%
CCN(Cc1ccccc1C(F)(F)F)C(=O)C1CCN(S(=O)(=O)c2ccc3[nH]ncc3c2)CC1 | B1 bradykinin receptor (BDKRB1, Homo sapiens, UniProt P46663) | ligand displacement, radioligand | – | 10 µM | inhibition | 8%
Cc1cccnc1C(=O)Nc1ccc(N2C(=O)c3ccccc3C2=O)c(Cl)c1 | Grm1 | calcium signal, positive allosteric modulator | T-REx-293 | – | Emax | 109%
O=C(CN1C(=O)Cc2c([nH]c3ccc(Br)cc23)-c2ccc(Cl)cc21)Nc1ccccc1 | Trypanothione synthetase | enzyme activity, inhibitor, absorbance | – | 30 µM | inhibition | 29.6%
Cc1ccc(C(=O)Nc2ccc(CN3CCN(C)CC3)c(C(F)(F)F)c2)cc1C#Cc1cnc2cccnn12 | CDC42BPG | cell-free assay | – | 23.5 nM | remaining signal | 100%
O=C(Nc1ccc(S(=O)(=O)N2CCC(Cl)CC2)cc1)c1ccc([N+](=O)[O-])o1 | MTNR1A | ligand displacement, radioligand | – | 10 µM | inhibition | 8%
O=C(Nc1ccc(C=NNS(=O)(=O)c2ccc3ccccc3c2)cc1)c1ccc([N+](=O)[O-])cc1 | murC | enzyme activity, inhibitor, absorbance | – | 50 µM | remaining activity | 71%
Cc1cc(NC(=O)c2cccc3cc(-c4cccc5[nH]nc(N)c45)ccc23)ccc1F | MAPK/MAK/MRK overlapping kinase (MOK, Homo sapiens, UniProt Q9UQ07) | enzyme activity, inhibitor | – | 0.1 µM | activity vs control | 95%
N#Cc1ccc(COc2ccccc2C=NNS(=O)(=O)c2ccccc2[N+](=O)[O-])cc1 | murC | enzyme activity, inhibitor, absorbance | – | 100 µM | remaining activity | 95%
COc1cc(I)c2[nH]cc(CCNC(C)=O)c2c1 | MTNR1A | β-arrestin recruitment, agonist | CHO-K1 | 90 min | Emax | 95%
